UHRF1 MBD2 ctr – UHRF1 methyl-DNA binding inhibition | Q96T88 | UHRF1 binding to methylated oligo, TR-FRET | inhibition, % at 4.4 µM | 370,000 compounds, 0.75% hits | AID 687016; in the data active means inhibition above about 21%;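 further: UHRF1 SRA domain binding a hemimethylated CpG hairpin DNA probe; 0% = median of test compound wells and 100% = reference inhibitor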
LEDGF integ inh – blocks HIV-1 LEDGF/p75-dependent DNA integration. TR-FRET IN-LEDGF/p75 DNA integration, Eu/Cy5. inhibition, % at 3.7 µM. 370,000 compounds, 0.64% hits;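 active means inhibition above the screen-wide mean plus 3 SD, cut at about 13% in these data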;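 further: signal is the Cy5 over europium emission ratio at 671 and 618 nm; 0% = plate median of compound wells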
MBD2 DNA inh – MBD2-methylated oligo binding inhibition; 370,000 compounds, 0.31% hits; TR-FRET, MBD2 binding to methylated oligonucleotide; Q9UBB5; inhibition, % at 4.4 µM; in the data active means inhibition above about 13%
ARFGAP1 inh – inhibits rat ARF GTPase activating protein 1; 360,000 compounds, 0.26% hits; Arfgap1-stimulated ARF1 GTP hydrolysis, GDP FP detection; AID 651572; inhibition, % at 16.5 µM; Q62848;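 active means inhibition above a per-plate limit, mean inhibition of low control wells plus 3 SD, cut at about 25% in these data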;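 further: 0% = DMSO wells with enzyme and 100% = wells lacking Arfgap1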
Target sequence (Q62848 1-136 limits assumed): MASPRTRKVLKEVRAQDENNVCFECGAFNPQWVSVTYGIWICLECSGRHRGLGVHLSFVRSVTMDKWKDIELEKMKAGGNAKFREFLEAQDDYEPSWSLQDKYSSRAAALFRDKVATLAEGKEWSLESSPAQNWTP
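System: truncated rat Arfgap1 GAP domain / Benchmarks: high control wells lacking Arfgap1, low control full reaction with DMSO / Times: compound-enzyme preincubation 20 min, reaction 120 min, detection 60 min, 25 °C / Repeats: one replicate per compound / Also added: human ARF1(Δ1-17)-GTP substrate / Measured by: Tracer-displacement fluorescence polarization with EDTA stop, 620/688 nm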
TDP2 inh – TDP2 (human) inhibition, absorbance primary screen | recombinant TDP2, T5PNP hydrolysis, p-nitrophenol absorbance 415 nm | 370,000 compounds, 0.34% hits | inhibition, % at 12.8 µM | O95551;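 active means inhibition above the mean of all tested compounds plus 3 SD, set per campaign, cut at about 25% in these data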;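 further: 0% = DMSO with enzyme and 100% = buffer with substrate but no TDP2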
Target sequence (O95551 whole entry, looked up): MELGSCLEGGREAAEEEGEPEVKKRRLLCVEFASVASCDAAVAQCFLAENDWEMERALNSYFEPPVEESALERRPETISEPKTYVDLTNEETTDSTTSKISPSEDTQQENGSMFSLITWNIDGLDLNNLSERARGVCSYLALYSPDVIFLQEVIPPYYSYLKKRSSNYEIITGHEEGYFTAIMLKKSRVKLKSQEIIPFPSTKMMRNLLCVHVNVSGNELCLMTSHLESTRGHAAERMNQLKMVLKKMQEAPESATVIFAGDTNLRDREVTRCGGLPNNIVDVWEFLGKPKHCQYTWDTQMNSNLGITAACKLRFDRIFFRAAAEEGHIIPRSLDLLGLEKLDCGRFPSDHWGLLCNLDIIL
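Evaluation: % inhibition relative to enzyme-containing and enzyme-free wells. Material: recombinant human TDP2. Benchmarks: enzyme-free and DMSO wells. Timing: enzyme reaction with compound for 2 h at 37 °C. Compound dosing: 12.8 µM only. Measured by: p-Nitrophenol epi absorbance. Reagent: T5PNP substrate at 5 mM, a TopII-DNA adduct mimic. Replication: single well per compound.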
ASAP1 GAP inh – inhibitors of human ASAP1 ArfGAP activity | Q9ULH1 | ASAP1-stimulated ARF1 GTP hydrolysis, GDP FP detection | inhibition, % at 16.5 µM | 360,000 compounds, 0.19% hits | AID 624377; in the data active means inhibition above about 25%;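 further: 0% = vehicle with enzyme and substrate and 100% = no enzyme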
IN multimer up – counter-screen for LEDGF/p75 integration inhibitors: HIV-1 integrase multimerization activators; shares compounds with LEDGF integ inh; TR-FRET HIV-1 integrase multimerization, biochemical; activation, % at 7.7 µM; 2,000 compounds, 17% hits; in the data active means activation above about 8.9%
TR-FRET interf – TR-FRET optical interference, LEDGF/p75 integration counter-screen; shares compounds with LEDGF integ inh; TR-FRET optical interference counterscreen, HIV-1 IN multimerization; inhibition, % at 7.7 µM; 2,000 tested, under 10 active;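 active means inhibition above the mean over all tested compounds plus 3 SD, which no compound reached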;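 further: 0% = integrase with antibodies and DMSO and 100% = antibodies without integrase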
IN-LEDGF confirm – confirmation of HIV-1 LEDGF/p75-dependent integration inhibitors | AID 1053136 | TR-FRET LEDGF/p75-dependent HIV-1 integration, biochemical | shares compounds with LEDGF integ inh | inhibition, % at 3.7 µM | 2,000 compounds, 36% hits; in the data active means inhibition above about 14%
Active calls of the source: *; nt = no result shown. Most compounds without a hit are left out; they make up all but 2% or so of the library.

SMILES	UHRF1 MBD2 ctr	LEDGF integ inh	MBD2 DNA inh	ARFGAP1 inh	TDP2 inh	ASAP1 GAP inh	IN multimer up	TR-FRET interf	IN-LEDGF confirm
COC(=O)c1ccc2nc(C3CCCCC3)c(Cc3ccccc3C(F)(F)F)n2c1	17	3	11	11	-5	-16	nt	nt	nt
COCCOc1ccc(C(F)(F)F)cc1NC(=O)c1ccc(C)cc1	-4	5	-7	-8	-8	10	nt	nt	nt
C/C(=C\C(=O)c1ccc(F)cc1)Nc1ccc(N2CCOCC2)cc1	1	23*	-3	5	21	4	2	-9	-4
Cc1cc2c(s1)c1cnn(Cc3cc(F)c(F)cc3F)c(=O)c1n2C	-3	-3	-5	nt	-4	nt	nt	nt	nt
NNC(=O)c1oc2nc(-c3ccco3)cc(-c3ccco3)c2c1N	11	64*	8	8	3	4	11*	-55	11
C/C(C=Nn1c(-c2ccc(F)cc2)n[nH]c1=S)=C/c1ccco1	-2	15*	-2	nt	-5	nt	0	1	9
O=C(CSc1nccc(=O)[nH]1)N1N=C2/C(=C/c3ccco3)CCCC2C1c1ccco1 (centres undefined)	14	37*	10	2	-4	-5	2	-9	19*
Fc1ccc(-c2nc3c(Cl)cc(C(F)(F)F)cn3c2Cc2ccccc2)cc1	1	7	-1	-3	-7	-4	nt	nt	nt
Cc1cccc(C)c1NC(=O)CCCCCC1NC(=O)NC1C (centres undefined)	-1	20*	-2	4	9	10	-2	9	10
Cc1ccc(NC(=O)CSc2nnc(-c3cccnc3)n2Cc2ccco2)c(C)c1	0	-1	-1	nt	2	nt	nt	nt	nt
CC(C)CC(C(=O)Nc1oc(-c2ccco2)c(-c2ccco2)c1C#N)N1C(=O)c2ccccc2C1=O (centres undefined)	-1	17*	4	-6	1	14	2	-9	9
Cc1ccc(C(=O)ONc2ccc(N=NC(=O)c3ccccc3O)cc2)cc1	-2	20*	0	7	-13	17	2	-7	-1
COC(=O)[C@H]1C[C@]2(C(C=C(C)C)S(=O)(=O)c3ccccc3)c3ccccc3N[C@H]2N1 (some centres undefined)	4	3	8	nt	0	nt	nt	nt	nt
CC[C@@]12C(=O)N(c3cccc(F)c3)C(=O)N1[C@H](c1cccc(C)c1)[C@@H]1C(=O)N(Cc3ccccc3)C(=O)[C@@H]12	-4	-3	-4	-2	-6	13	nt	nt	nt
N#Cc1c(SCC(=O)Nc2cccc(F)c2)sc2c(O)cc(=O)[nH]c12	30*	17*	9	-4	-3	-8	7	-38	5
NC(=O)/C(=C\c1ccco1)NC(=O)c1ccco1	-1	14*	-8	-2	-8	-6	2	-10	3
Cc1ccc(-n2ncc3c2CC(C)(C)CC3NC(=O)CCn2cncn2)cc1 (centres undefined)	-2	2	0	-5	11	3	nt	nt	nt
O=C(CCc1ccccc1)N[C@H]1[C@@H](O)CCC[C@]12C(=O)N(Cc1ccccc1)c1ccccc12	2	-4	4	nt	-7	nt	nt	nt	nt
O=CNc1cc(-c2ccoc2)cn2c(-c3ccc(F)cc3)cnc12	-2	14*	1	-14	3	-8	0	-2	12
O=C(CN1CCc2onc(-c3ccc(-n4cc(-c5ccccc5)nn4)cc3)c2C1=O)N1CCOCC1	0	-4	3	nt	11	nt	nt	nt	nt
O=C(CCSc1ccccc1)Nc1nnc(-c2ccccc2)o1	-1	16*	2	17	-8	13	-3	16	2
COc1ccc(N=C2NC(=O)/C(=C\C=C\c3ccco3)S2)cc1	4	23*	7	-1	16	5	16*	-83	55*
COc1ccc(NC(=O)CN(C)C(=O)CSCC(=O)Nc2ccc(C)cc2)cc1	8	-5	9	3	1	-5	nt	nt	nt
O=C(CS(=O)(=O)Cc1ccccc1)Nc1ccc(Cl)cn1	0	88*	7	-2	15	2	5	-19	2
COc1cc(O)c(C(CC(=O)N2CCCC(C)C2)c2ccccc2)c(OC)c1 (centres undefined)	13	3	8	nt	-2	nt	nt	nt	nt
SMILES	UHRF1 MBD2 ctr	LEDGF integ inh	MBD2 DNA inh	ARFGAP1 inh	TDP2 inh	ASAP1 GAP inh	IN multimer up	TR-FRET interf	IN-LEDGF confirm
CN1CCN(c2ncnc3c2ncn3[C@H]2CN(Cc3ccc(Cl)cc3)C[C@@H](CO)O2)CC1	0	14*	0	-2	-1	0	1	-3	-10
COC(=O)[C@]12C[C@H](CC(=O)N3CCCC3)C(=O)N(Cc3ccccc3)C1=C[C@H](COCc1ccccc1)O[C@@H]2C	2	-4	-1	nt	-5	nt	nt	nt	nt
Cn1c2cc(S(C)=O)sc2c2cnn(Cc3cccc(N)c3)c(=O)c21 (centres undefined)	1	-2	-5	nt	14	nt	nt	nt	nt
CCOc1ccc(N=Cc2ccc([N+](=O)[O-])cc2)c(O)c1	-7	20*	-9	-12	-9	1	11*	-38	-3
COC(=O)c1cnn(-c2ccc(Cl)cc2)c1/C=N/NC(=S)Nc1ccccc1	0	0	2	nt	1	nt	nt	nt	nt
Cc1nc(SCC(=O)NCc2ccc3c(c2)OCO3)c(C#N)c2c1CCCC2	0	91*	-5	2	1	-4	1	-3	2
O=C(N/N=C/C=C\c1ccccc1[N+](=O)[O-])c1cccs1	-3	-2	-2	4	-6	6	nt	nt	nt
C[C@@H]1NC(=O)N[C@@H]1CCCCCC(=O)O	-2	82*	-5	-14	1	-9	-1	5	74*
CC(C)C[C@H](NC1(C(=O)NC2CCCCC2)CCC1)C(=O)NCC(c1ccccc1)c1ccccc1	0	0	-4	nt	-4	nt	nt	nt	nt
COC(=O)[C@]12C[C@H](CC(=O)NCCc3ccccc3OC)C(=O)N(Cc3cccc4ccccc34)C1=C[C@H](C(C)C)O[C@@H]2C1CC1	1	2	-3	nt	-8	nt	nt	nt	nt
O=c1c(OC2OC(CO)C(O)C(O)C2OC2OC(CO)C(O)C(O)C2O)c(-c2ccc(O)cc2)oc2cc(O)cc(O)c12 (centres undefined)	1	19*	1	4	-8	13	48*	-170	48*
CCOc1ccc(S(=O)(=O)NCCC(=O)N2CCN(c3ncccn3)CC2)cc1	-2	77*	3	-1	-2	-5	1	-7	3
CN(C(=O)c1ccccc1OCc1ccc(F)cc1)c1c(N)n(Cc2ccccc2)c(=O)[nH]c1=O	2	55*	1	0	3	-5	-1	7	-5
O=C(/C=C/c1ccco1)NC(=S)Nc1ccc(N2CCCC2)cc1	8	18*	0	16	2	7	4	-21	-1

Screening results (PubChem BioAssay)
